In assay [1] the test system is stationary phase S. aureus Newman cells. Put plainly: Stationary-phase persister cell killing. It is filed as cell-based, Staphylococcus aureus. To be noted: 100× or 10× MIC.
In assay [2] the test system is S. aureus MRSA strain USA300. Put plainly: Murine epicutaneous infection model. It is filed as in vivo, BALB/c mice.
The test system of assay [3] is S. aureus Newman. Put plainly: MIC, broth microdilution. It is filed as cell-based. Conditions: Staphylococcus aureus. (In general: Broth dilution looks for growth in wells or tubes with falling amounts of substance.)
The subject of assay [4] is S. aureus RN4220 overexpressing putative target genes. Put plainly: MIC against strains overexpressing putative target proteins. Conditions: fig. S4A. It is filed as cell-based, Staphylococcus aureus.
The test system of assay [5] is S. aureus Newman. It is filed as cell-based, Staphylococcus aureus. Conditions: 40 mM, fig. S4C.
Assay [6] has as its system S. aureus Newman. In words: Time-killing assay, exponential culture. In kind it is cell-based, Staphylococcus aureus. Conditions: control experiment. The gist of the method:
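Newman grown in LB at 37°C with shaking to OD600 0.4–0.6, then diluted to 1 × 10⁶ CFU/ml in LB containing various concentrations of test compound, with vancomycin as comparator. Incubated at 37°C with shaking. Serial dilutions plated on LB agar at set time points for CFU/ml. Duplicate, three independent experiments.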

Assay [7] deals with MRSA USA300 preformed biofilm. Put plainly: Preformed biofilm eradication, crystal violet. Conditions: control. In kind it is cell-based, Staphylococcus aureus. The gist of the method: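 Eradication of preformed USA300 biofilms by test compound was quantified by crystal violet staining after washing. Three independent experiments, triplicate runs per concentration.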
Assay [8] concerns S. aureus MRSA strain USA300. In words: MIC, broth microdilution. It is filed as cell-based. Conditions: Staphylococcus aureus. The gist of the method: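 CLSI M07-A10 broth microdilution with twofold serial dilutions of test compound in MH broth. Inoculum was cells grown in MH broth at 37°C with shaking to OD600 0.4–0.6, diluted to ~1 × 10⁵ CFU/ml final. Run in duplicate, three independent experiments.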

In a further assay the test system is S. aureus USA300. Put plainly: Transmission electron microscopy of cell structure. In kind it is cell-based, Staphylococcus aureus. Conditions: 0.5× MIC, cell lysis within 4 hours.

Structures are written as SMILES. ≈ marks a conversion by molar mass, not a printed value.

`O=C(O)c1cn(C2CC2)c2cc(N3CCNCC3)c(F)cc2c1=O` [Cipro, ciprofloxacin]: the tolerance of persisters result in [1] was “high level of tolerance”.
In the case of `COc1cccc(OC)c1C(=O)N[C@@H]1C(=O)N2[C@@H]1SC(C)(C)[C@@H]2C(=O)O` [Met, methicillin], the “killing effect compared to the vehicle control” value in assay [2] (3 mg kg^−1) was “no significant killing effect”.
Broadly, the MIC is the lowest concentration that inhibits growth of the organism. The low end stands for a more susceptible organism, the high end for a less susceptible organism. In the assay on S. aureus Newman [3], `CC1(C)S[C@@H]2[C@H](NC(=O)Cc3ccccc3)C(=O)N2[C@H]1C(=O)O` [Pen, penicillin G] came in with an MIC of 0.125 µg/mL (≈ 0.374 µM). For the same molecule, in assay [1], the tolerance of persisters result is recorded as “high level of tolerance”. In [4], the “effect of overexpression of each protein on sensitivity” value is on record as “no effect”. Also, in the assay on S. aureus Newman [5], the “effect of sole addition of lysine or UDP-GlcNAc on susceptibility” value is “did not affect”.
Consider `CN[C@H](CC(C)C)C(=O)N[C@H]1C(=O)N[C@@H](CC(N)=O)C(=O)N[C@H]2C(=O)N[C@H]3C(=O)N[C@H](C(=O)N[C@H](C(=O)O)c4cc(O)cc(O)c4-c4cc3ccc4O)[C@H](O)c3ccc(c(Cl)c3)Oc3cc2cc(c3O[C@@H]2O[C@H](CO)[C@@H](O)[C@H](O)[C@H]2O[C@H]2C[C@](C)(N)[C@H](O)[C@H](C)O2)Oc2ccc(cc2Cl)[C@H]1O` [Van, vancomycin], for which the “killing speed compared with ChryA” value in the assay with S. aureus Newman [6] is on record as “much slower killing”. The antibiofilm ability result in assay [7] is given as “no antibiofilm ability”.
Consider `C[C@@H]1O[C@@H]1P(=O)(O)O` [fosfomycin], for which, in assay [8], the MIC stood at 4 µg/mL (≈ 29 µM). Further, the “cell wall integrity (TEM)” value in the assay on S. aureus USA300 is listed as “severely impaired”.
In [8], `CC(=O)O[C@H]1C[C@@]2(C)[C@@H](C[C@@H](O)[C@H]3[C@@]4(C)CC[C@@H](O)[C@@H](C)[C@@H]4CC[C@@]32C)/C1=C(\CCC=C(C)C)C(=O)O` [fusidic acid] had an MIC of 0.031 µg/mL (≈ 0.06 µM). In addition, the “effectiveness, ChryA versus fusidic acid” value in assay [2] (bacterial colonization of wounds on Day 16, fig. S3) is on record as “less effectiveness compared to the low dose of ChryA”.

Source of the values: PMC10403215 (Science Advances, 2023).
